The source made the active and inactive calls. The rule behind the calls is not given here.
How the values were obtained:
[1] = Upregulation of ceramide glucosyltransferase protein levels in human BxPC-3 cells incubated for 16 hrs by proteomic analysis; type: functional
Outline: (§1)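 BxPC-3 cells exposed to compound (2 μM) or DMSO control for 16 h, then lysed in RIPA buffer at 4 °C. Protein quantified by BCA; 75 μg per sample. TMT 10plex labeling: DTT reduction (1 h, 55 °C), 2-chloroacetamide alkylation (30 min, RT), acetone precipitation, overnight trypsin digestion at 37 °C, then LC-tandem MS relative quantitation. Control and treated samples run in triplicate.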

[2] = target: Protein cereblon/Protein PRRC2B (Homo sapiens) (UniProt Q96SW2+Q5JSZ5); experiment: Protac activity at CRBN/PRRC2B in human BxPC-3 cells assessed as PRRC2B degradation incubated for 16 hrs by proteomic analysis; type: cell-based
Outline: (§2)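 TMT 10plex proteomics. […] Samples (75 μg) were reduced with DTT, alkylated with 2-chloroacetamide, acetone-precipitated, trypsin-digested overnight at 37 °C and TMT-labeled for LC-MS/MS relative quantitation.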

[3] = target: T1, Protein cereblon/E3 ubiquitin-protein ligase ZFP91 (Homo sapiens, UniProt Q96SW2+Q96JP5); experiment: Protac activity at CRBN/ZFP91 in human BxPC-3 cells assessed as induction of ZF91 degradation incubated for 16 hrs by western blot analysis; type: cell-based
Outline: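 BxPC-3 cells treated for 4, 16 or 24 h across a concentration series. ZFP91 immunoblotted against GAPDH; bands quantified by densitometry, DC50 calculated from dose-response curves of the densitometry.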

[4] = target: T1, Protein cereblon/E3 ubiquitin-protein ligase ZFP91; experiment: Protac activity at CRBN/ZFP91 in human MIA PaCa-2 cells assessed as ZF91 protein degradation at 0.1 to 0.5 uM incubated for 16 hrs in presence of proteasome inhibitor carfilzomib by western blot analysis; type: cell-based; settings: dose 0.1-0.5 µM
[5] = target: Protein cereblon/E3 ubiquitin-protein ligase SHPRH (Homo sapiens) (UniProt Q96SW2+Q149N8); experiment: Protac activity at CRBN/SHPRH in human BxPC-3 cells assessed as SHPRH degradation incubated for 16 hrs by proteomic analysis; type: cell-based; outline: as §2
[6] = target: T2, Protein cereblon/Signal transducer and activator of transcription 3 (Homo sapiens, UniProt P40763+Q96SW2); experiment: Protac activity at CRBN/STAT3 in human BxPC-3 cells assessed as STAT3 degradation incubated for 16 hrs by proteomic analysis; type: cell-based
Outline: (§3)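 BxPC-3 cells exposed 16 h in triplicate (control, PROTAC) or duplicate (other arms); lysed in RIPA at 4 °C, 75 μg protein per sample. Reduced with DTT (1 h, 55 °C), alkylated with 2-chloroacetamide, acetone-precipitated, trypsin-digested overnight at 37 °C, TMT 10plex labelled, relative quantitation by LC-tandem MS.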

[7] = tested on: HEK293; experiment: Antiproliferative activity against human HEK293 cells assessed as reduction in cell viability incubated for 24 hrs by MTT assay; type: functional, cell-based; settings: HEK293, 24 h
Outline: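 HEK-293 cells were treated with compound for 24 h, in parallel with the luciferase reporter assay. Viability was read by MTT absorbance at 570 nm, and IC50 was taken from three independent experiments.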

[8] = target: Protein cereblon/Cyclin-D1-binding protein 1 (Homo sapiens) (UniProt Q96SW2+O95273); experiment: Protac activity at CRBN/CCNDBP1 in human BxPC-3 cells assessed as CCNDBP1 degradation incubated for 16 hrs by proteomic analysis; type: cell-based; outline: as §2
[9] = target: Protein cereblon/Cold shock domain-containing protein E1 (Homo sapiens) (UniProt Q96SW2+O75534); experiment: Protac activity at CRBN/CSDE1 in human BxPC-3 cells assessed as CSDE1 degradation incubated for 16 hrs by proteomic analysis; type: cell-based; outline: as §2
[10] = target: Protein cereblon/Transmembrane protease serine 4 (Homo sapiens) (UniProt Q9NRS4+Q96SW2); experiment: Protac activity at CRBN/TMPRSS4 in human BxPC-3 cells assessed as TMPRSS4 degradation incubated for 16 hrs by proteomic analysis; type: cell-based; outline: as §3
[11] = target: Protein cereblon/Apoptosis-stimulating of p53 protein 2 (Homo sapiens) (UniProt Q96SW2+Q13625); experiment: Protac activity at CRBN/TP53BP2 in human BxPC-3 cells assessed as TP53BP2 degradation incubated for 16 hrs by proteomic analysis; type: cell-based; outline: as §3
[12] = target: Protein cereblon/Agrin (Homo sapiens) (UniProt Q96SW2+O00468); experiment: Protac activity at CRBN/Agrin in human BxPC-3 cells assessed as Agrin degradation incubated for 16 hrs by proteomic analysis; type: cell-based; outline: as §2
[13] = Upregulation of DNAJB9 protein levels in human BxPC-3 cells incubated for 16 hrs by proteomic analysis; type: functional; outline: as §3
[14] = Upregulation of RND3 protein levels in human BxPC-3 cells incubated for 16 hrs by proteomic analysis; type: functional; outline: as §3
[15] = Upregulation of Arx protein levels in human BxPC-3 cells incubated for 16 hrs by proteomic analysis; type: functional; outline: as §3
[16] = Upregulation of ZNF430 protein levels human BxPC-3 cells incubated for 16 hrs by proteomic analysis; type: functional; outline: as §1
[17] = target: Protein cereblon/Cystatin-C (Homo sapiens) (UniProt P01034+Q96SW2); experiment: Protac activity at CRBN/CST3 in human BxPC-3 cells assessed as CST3 degradation incubated for 16 hrs by proteomic analysis; type: cell-based; outline: as §2
[18] = target: Protein cereblon/Protein FAM3C (Homo sapiens) (UniProt Q96SW2+Q92520); experiment: Protac activity at CRBN/FAM3C in human BxPC-3 cells assessed as FAM3C degradation incubated for 16 hrs by proteomic analysis; type: cell-based; outline: as §2
[19] = target: Protein cereblon/Pleckstrin homology-like domain family B member 1 (Homo sapiens) (UniProt Q96SW2+Q86UU1); experiment: Protac activity at CRBN/PHLDB1 in human BxPC-3 cells assessed as PHLDB1 degradation incubated for 16 hrs by proteomic analysis; type: cell-based; outline: as §2
[20] = target: Protein cereblon/E3 ubiquitin-protein ligase DTX3L (Homo sapiens) (UniProt Q96SW2+Q8TDB6); experiment: Protac activity at CRBN/DTX3L in human BxPC-3 cells assessed as DTX3L degradation incubated for 16 hrs by proteomic analysis; type: cell-based; outline: as §2
[21] = target: T2, Protein cereblon/Signal transducer and activator of transcription 3; experiment: Protac activity at CRBN/STAT3 in human BxPC-3 cells assessed as decrease in STAT3 expression level at 2 to 6 uM incubated for 12 hrs in presence of proteasome inhibitor MG132 by western blot analysis; type: cell-based; settings: dose 2-6 µM
Outline: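 Immunoblot of BxPC-3 cells given a 2 h pretreatment with MG132 at 10 μM, then test agent for 12 h. Cell lysis, BCA assay, SDS-PAGE/PVDF, probed for STAT3, pSTAT3 and NQO1 with GAPDH as reference.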

[22] = target: Protein cereblon/Anamorsin (Homo sapiens) (UniProt Q96SW2+Q6FI81); experiment: Protac activity at CRBN/CIAPIN1 in human BxPC-3 cells assessed as CIAPIN1 degradation incubated for 16 hrs by proteomic analysis; type: cell-based; outline: as §2
[23] = target: Protein cereblon/Methylated-DNA--protein-cysteine methyltransferase (Homo sapiens) (UniProt P16455+Q96SW2); experiment: Protac activity at CRBN/MGMT in human BxPC-3 cells assessed as MGMT degradation incubated for 16 hrs by proteomic analysis; type: cell-based; outline: as §2
[24] = Upregulation of RhoB protein levels in human BxPC-3 cells incubated for 16 hrs by proteomic analysis; type: functional; outline: as §3

T2 sequence (P40763 2-770 limits assumed): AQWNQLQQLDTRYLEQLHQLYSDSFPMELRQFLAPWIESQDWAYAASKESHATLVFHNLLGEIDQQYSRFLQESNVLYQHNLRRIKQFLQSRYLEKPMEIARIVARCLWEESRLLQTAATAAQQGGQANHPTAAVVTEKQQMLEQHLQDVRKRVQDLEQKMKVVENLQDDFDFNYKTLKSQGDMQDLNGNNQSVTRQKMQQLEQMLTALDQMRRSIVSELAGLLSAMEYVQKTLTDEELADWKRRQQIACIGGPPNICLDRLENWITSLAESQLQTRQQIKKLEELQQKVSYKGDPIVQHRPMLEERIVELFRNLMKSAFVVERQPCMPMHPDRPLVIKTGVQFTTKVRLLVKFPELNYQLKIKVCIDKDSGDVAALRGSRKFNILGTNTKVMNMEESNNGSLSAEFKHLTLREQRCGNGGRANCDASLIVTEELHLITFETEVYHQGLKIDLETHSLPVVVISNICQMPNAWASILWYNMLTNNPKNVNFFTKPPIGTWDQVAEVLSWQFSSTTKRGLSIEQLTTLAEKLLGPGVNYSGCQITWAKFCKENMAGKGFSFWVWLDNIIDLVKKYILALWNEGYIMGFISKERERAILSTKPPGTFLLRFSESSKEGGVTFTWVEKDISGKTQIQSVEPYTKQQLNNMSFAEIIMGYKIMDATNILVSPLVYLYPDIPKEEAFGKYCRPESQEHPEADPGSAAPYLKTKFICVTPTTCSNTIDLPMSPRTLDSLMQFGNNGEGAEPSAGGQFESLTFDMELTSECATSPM
T2 sequence (Q96SW2 whole entry partner): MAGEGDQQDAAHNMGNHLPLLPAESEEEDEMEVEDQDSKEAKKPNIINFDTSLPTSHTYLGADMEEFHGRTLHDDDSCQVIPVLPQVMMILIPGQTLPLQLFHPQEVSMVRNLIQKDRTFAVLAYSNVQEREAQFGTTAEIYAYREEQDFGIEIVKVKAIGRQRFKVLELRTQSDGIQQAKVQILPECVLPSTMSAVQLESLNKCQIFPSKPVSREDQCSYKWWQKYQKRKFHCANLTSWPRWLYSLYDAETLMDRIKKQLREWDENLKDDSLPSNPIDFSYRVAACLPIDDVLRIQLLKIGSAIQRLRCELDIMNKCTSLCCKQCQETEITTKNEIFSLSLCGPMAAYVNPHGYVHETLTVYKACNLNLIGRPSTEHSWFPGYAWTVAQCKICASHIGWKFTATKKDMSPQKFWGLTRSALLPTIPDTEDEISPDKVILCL
Chain of Protein cereblon/Apoptosis-stimulating of p53 protein 2 (Homo sapiens) (Q13625 whole entry, looked up): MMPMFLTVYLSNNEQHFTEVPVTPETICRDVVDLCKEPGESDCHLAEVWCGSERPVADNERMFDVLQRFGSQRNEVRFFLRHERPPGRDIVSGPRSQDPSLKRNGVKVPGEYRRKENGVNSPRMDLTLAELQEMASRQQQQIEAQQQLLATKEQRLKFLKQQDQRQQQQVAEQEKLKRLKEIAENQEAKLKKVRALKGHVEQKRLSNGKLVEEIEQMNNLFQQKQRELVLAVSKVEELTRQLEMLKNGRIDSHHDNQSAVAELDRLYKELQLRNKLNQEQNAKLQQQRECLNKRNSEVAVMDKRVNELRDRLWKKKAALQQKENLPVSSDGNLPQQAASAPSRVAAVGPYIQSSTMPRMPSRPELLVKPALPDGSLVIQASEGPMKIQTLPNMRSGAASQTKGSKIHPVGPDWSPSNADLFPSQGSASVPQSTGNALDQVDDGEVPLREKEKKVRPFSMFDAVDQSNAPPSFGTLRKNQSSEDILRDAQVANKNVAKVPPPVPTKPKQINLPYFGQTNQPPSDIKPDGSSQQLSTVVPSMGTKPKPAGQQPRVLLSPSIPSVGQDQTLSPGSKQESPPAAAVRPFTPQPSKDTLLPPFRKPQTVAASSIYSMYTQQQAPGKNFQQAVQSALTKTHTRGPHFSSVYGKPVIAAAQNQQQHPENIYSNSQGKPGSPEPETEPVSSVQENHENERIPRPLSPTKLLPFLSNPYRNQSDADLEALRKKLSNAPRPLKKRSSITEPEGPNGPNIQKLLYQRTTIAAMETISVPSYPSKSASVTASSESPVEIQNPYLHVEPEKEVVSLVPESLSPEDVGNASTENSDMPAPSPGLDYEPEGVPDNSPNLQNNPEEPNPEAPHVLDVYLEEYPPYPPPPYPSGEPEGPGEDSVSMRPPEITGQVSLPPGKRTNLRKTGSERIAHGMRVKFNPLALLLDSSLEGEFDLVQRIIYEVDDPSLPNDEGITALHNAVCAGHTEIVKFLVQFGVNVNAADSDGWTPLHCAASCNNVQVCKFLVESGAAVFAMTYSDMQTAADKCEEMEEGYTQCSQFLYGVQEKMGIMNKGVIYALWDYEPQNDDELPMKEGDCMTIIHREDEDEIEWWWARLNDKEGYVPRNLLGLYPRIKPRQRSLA
Chain of Protein cereblon/Apoptosis-stimulating of p53 protein 2 (Homo sapiens) (Q96SW2 whole entry, looked up): as the sequence (Q96SW2 whole entry partner) above
Chain of Protein cereblon/Anamorsin (Homo sapiens) (Q6FI81 whole entry, looked up): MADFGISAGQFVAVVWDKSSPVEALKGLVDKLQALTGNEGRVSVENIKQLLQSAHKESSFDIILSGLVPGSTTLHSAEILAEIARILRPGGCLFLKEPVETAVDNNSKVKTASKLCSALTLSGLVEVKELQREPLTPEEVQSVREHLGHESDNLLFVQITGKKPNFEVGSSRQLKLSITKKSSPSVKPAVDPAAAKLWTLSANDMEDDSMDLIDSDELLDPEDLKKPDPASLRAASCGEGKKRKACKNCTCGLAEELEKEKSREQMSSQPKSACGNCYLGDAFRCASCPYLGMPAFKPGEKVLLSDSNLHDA
Chain of Protein cereblon/Anamorsin (Homo sapiens) (Q96SW2 whole entry, looked up): as the sequence (Q96SW2 whole entry partner) above
Chain of Protein cereblon/Cold shock domain-containing protein E1 (Homo sapiens) (O75534 whole entry, looked up, the tested form may be a part): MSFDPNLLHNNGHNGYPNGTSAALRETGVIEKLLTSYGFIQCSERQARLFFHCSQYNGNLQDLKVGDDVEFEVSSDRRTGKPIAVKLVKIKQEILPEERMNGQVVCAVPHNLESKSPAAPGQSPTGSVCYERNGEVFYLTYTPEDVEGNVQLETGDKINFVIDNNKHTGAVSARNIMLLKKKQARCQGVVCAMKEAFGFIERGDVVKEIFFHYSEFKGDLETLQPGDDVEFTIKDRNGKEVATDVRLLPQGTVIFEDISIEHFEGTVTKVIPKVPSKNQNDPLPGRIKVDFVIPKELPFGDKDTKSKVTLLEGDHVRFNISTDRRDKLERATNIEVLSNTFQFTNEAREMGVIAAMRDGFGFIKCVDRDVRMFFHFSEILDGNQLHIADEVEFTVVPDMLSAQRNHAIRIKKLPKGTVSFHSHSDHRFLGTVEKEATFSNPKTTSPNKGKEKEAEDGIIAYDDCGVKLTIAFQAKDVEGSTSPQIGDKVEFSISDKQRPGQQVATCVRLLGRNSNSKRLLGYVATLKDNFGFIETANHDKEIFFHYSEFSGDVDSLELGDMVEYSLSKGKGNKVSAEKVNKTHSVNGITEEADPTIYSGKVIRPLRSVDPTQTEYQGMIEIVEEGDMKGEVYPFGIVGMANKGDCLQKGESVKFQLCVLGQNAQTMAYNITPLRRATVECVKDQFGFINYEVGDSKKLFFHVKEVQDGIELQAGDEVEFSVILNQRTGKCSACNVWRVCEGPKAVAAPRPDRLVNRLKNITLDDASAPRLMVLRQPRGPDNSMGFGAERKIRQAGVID
Chain of Protein cereblon/Cold shock domain-containing protein E1 (Homo sapiens) (Q96SW2 whole entry, looked up, the tested form may be a part): as the sequence (Q96SW2 whole entry partner) above

log2FC [2]: -0.63
DC50 [3]: 0.08 µM
Activity [4]: inactive
log2FC [5]: -0.74
log2FC [6]: -0.69
log2FC [8]: -0.59
log2FC [9]: -0.75
log2FC [10]: -1.27
log2FC [11]: -1.02
log2FC [12]: -0.68
log2FC [17]: -0.81
log2FC [18]: -0.73
log2FC [19]: -0.64
log2FC [20]: -0.96
Activity [21]: Active
log2FC [22]: -0.59
log2FC [23]: -0.63
Structure (SMILES): O=C1CCC(N2C(=O)c3cccc(NCCCCCC4CCN(CCNC(=O)c5cc6c(o5)C(=O)c5ccccc5C6=O)CC4)c3C2=O)C(=O)N1 (centres undefined)
log2FC [1]: 0.62
IC50 [7]: 8.7 µM
log2FC [13]: 1.35
log2FC [14]: 0.98
log2FC [15]: 1.54
log2FC [16]: 0.77
log2FC [24]: 0.73
